{
  "source": "ChEMBL document CHEMBL4706573",
  "about": "“Synthesis and evaluation of thiophene based small molecules as potent inhibitors of Mycobacterium tuberculosis” (Eur J Med Chem, 2020)",
  "note": "The source made the active and inactive calls. No cut-off for these calls is given here.",
  "data": [
    {"test_system": "Mycobacterium tuberculosis", "assay": "Antimycobacterial activity against INH-resistant Mycobacterium tuberculosis mc2497 after 10 to 14 days", "type": "functional, organism-based", "settings": "time 10-14 day", "how_it_was_run": "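MIC99 determined in whole cells, tested in triplicate with INH as the positive control. Strains were wild-type, pMV306, pMV306-pks13 and INH-resistant mc2 497. Susceptibility was scored relative to the parental strain: S where the MIC99 was at most 2x the parental MIC99.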", "values": [
      {"smiles": "COC(=O)c1cc(-c2ccccc2)sc1NC(=O)CCl", "Activity": "inactive"},
      {"smiles": "COC(=O)c1cc(-c2cc(F)cc(F)c2)sc1NC(=O)CCl", "Activity": "inactive"},
      {"smiles": "COC(=O)c1cc(-c2ccc(C(F)(F)F)cc2)sc1NC(=O)CCl", "Activity": "inactive"},
      {"smiles": "COC(=O)c1cc(-c2ccc(F)cc2)sc1NC(=O)CCl", "Activity": "inactive"},
      {"smiles": "CO[C@H]1/C=C/O[C@@]2(C)Oc3c(C)c(O)c4c(O)c(c(/C=N/N5CCN(C)CC5)c(O)c4c3C2=O)NC(=O)/C(C)=C\\C=C\\[C@H](C)[C@H](O)[C@@H](C)[C@@H](O)[C@@H](C)[C@H](OC(C)=O)[C@@H]1C", "note": "[RIFAMPIN]", "Activity": "Active"},
      {"smiles": "COC(=O)c1cc(-c2cc3ccccc3s2)sc1NC(=O)CCl", "Activity": "inactive"},
      {"smiles": "COC(=O)c1cc(-c2cccc(F)c2)sc1NC(=O)CCl", "Activity": "inactive"},
      {"smiles": "CCOC(=O)c1cc(-c2ccccc2)sc1NC(=O)CBr", "Activity": "inactive"},
      {"smiles": "COC(=O)c1ccsc1NC(=O)CCl", "Activity": "inactive"},
      {"smiles": "NNC(=O)c1ccncc1", "note": "[ISONIAZID]", "Activity": "inactive"}
    ]}
  ]
}
